≈ marks a conversion by molar mass, not a printed value.

Results on 5 compounds are retold here after ChEMBL document CHEMBL1124751, “Synthesis of perfluoroalkylated xylitol ethers and esters: new surfactants for biomedical uses” (J Med Chem, 1990).

The nature of data set [1]: Growth inhibition towards Namalva Lymphoblastoid Cell Culture at the concentration of 0.1 g/L. Format: functional. The essentials: (§1)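 Namalva lymphoblastoid suspension culture (RPMI with 10% fetal calf serum, 37 °C, 7% CO2). 2 mL medium at about 3.10^5 cells/mL was mixed with 2 mL test solution, in five flasks, with a reference series in parallel. Cells were counted after 4 days of incubation, and viability was read by Trypan Blue exclusion. Results are % vs controls.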

Data set [2] can be described thus: Viability inhibition towards Namalva Lymphoblastoid Cell Culture at the concentration of 0.1 g/L. The format is functional. The essentials: as §1
Data set [3] in a line: Growth and viability inhibition towards Namalva Lymphoblastoid Cell Culture at the concentration of 0.05 g/L after dispersion in pluronic F-68. Format: functional.
The nature of data set [4]: Percent hemolysis for an erythrocyte suspension at 1% hemocrait at the concentration of 10 g/ L. The format is functional, Homo sapiens. The method in brief:
(§2)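 Washed human red cells at 1% hematocrit (8-9 × 10^7 cells/mL) in phosphate saline pH 7.4 were mixed 1:1 with surfactant/Pluronic F-68 dispersion in 9‰ NaCl and shaken 1 h at 37 °C. After centrifugation, supernatant hemoglobin was read at 540 nm. % hemolysis = 100 (OD_test − OD_NaCl)/(OD_H2O − OD_NaCl), with 9‰ NaCl as the 0% control and water as the 100% control.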

Data set [5] in a line: Percent hemolysis for an erythrocyte suspension at 1% hemocrait at the concentration of 20 g/10 g per L. Format: functional, Homo sapiens. The essentials: as §2
Data set [6] in a line: Percent hemolysis for an erythrocyte suspension at 1% hemocrait at the concentration of 10 g/1g per L. The format is functional, Homo sapiens. The essentials: as §2
The subject of data set [7] is Mus musculus. The experiment in a line: Toxicity in mice when dispersed in Pluronic F-68 in […] aqueous NaCl of 42 g/22 g per L at the concentration of 1035 mg/kg body weight. Format: functional. The method in brief: (§3)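 Single tail-vein injection into mice of about 20 g, about 0.5 mL (25 mL/kg body weight) per animal. The test article was a solution or dispersion of surfactant in Pluronic F-68, given as g compound/g Pluronic per L, in 9‰ aqueous NaCl. Symptoms, behavior, mortality and body-weight gain were recorded for 80 days after injection. Survival was reported as survivors/injected in a series of 10 mice.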

Data set [8] can be described thus: Percent hemolysis for an erythrocyte suspension at 1% hemocrait at the concentration of 20 g/ L. Format: functional, Homo sapiens. The essentials:
as §2

For data set [9], the system named is Mus musculus. Kind of data set: Toxicity in mice when dispersed in Pluronic F-68 in […] aqueous NaCl of 20 g/10 g per L at the concentration of 455,mg/Kg body weight. The format is functional. The essentials: as §3
A short description of data set [10]: Growth and viability inhibition towards Namalva Lymphoblastoid Cell Culture after resowing at the concentration of 0.1 g/L. The format is functional. The method in brief: (§4)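 Namalva lymphoblastoid cells in suspension (RPMI, 10% fetal calf serum, 37 °C, 7% CO2). Five flasks per test, each with 2 mL medium at about 3.10^5 cells/mL plus 2 mL test solution, alongside a reference series. After 4 days the compound was removed. Cells were washed and resown in 4 mL medium, and growth and viability were reported as % vs controls.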

In data set [11] the test system is Mus musculus. The experiment in a line: Toxicity in mice when dispersed in Pluronic F-68 in […] aqueous NaCl of 50 g/15 g per L at the concentration of 1187 mg/kg body weight. The format is functional. The essentials:
as §3

A short description of data set [12]: Solubility was determined. The format is physicochemical.
A short description of data set [13]: Viability inhibition towards Namalva Lymphoblastoid Cell Culture at the concentration of 0.05 g/L after dispersion in pluronic F-68. Format: functional. The essentials: as §1
A short description of data set [14]: Hemolytic effect on human red blood cells when dispersed in Pluronic F-68 at the concentration of 10 g/1g per L. The format is functional. The method in brief: (§5)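 Human erythrocytes were freed of plasma and buffy coat (3300 rpm, 10 min, 10 °C), washed three times in isotonic phosphate saline pH 7.4, then suspended at 1% hematocrit. 2 mL suspension plus an equal volume of surfactant dispersion in Pluronic F-68 / 9‰ NaCl (g compound/g Pluronic per L) was shaken 1 h at 37 °C. Hemolysis was scored visually (0 to ++++).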

The nature of data set [15]: Hemolytic effect on human red blood cells when dispersed in Pluronic F-68 at the concentration of 20 g/10 g per L. The format is functional. The method in brief: as §5
Data set [16] is described as follows: Hemolytic effect on human red blood cells when dispersed in Pluronic F-68 at the concentration of 40 g/20 g per L. The format is functional. The method in brief: as §5
Data set [17] in a line: Growth inhibition towards Namalva Lymphoblastoid Cell Culture at the concentration of 0.05 g/L after dispersion in pluronic F-68. Format: functional. The note with it: in the assay text read “concentration of 0.1 g/L” for “concentration of 0.05 g/L”. The method in brief:
as §1

A short description of data set [18]: Hemolytic effect on human red blood cells when dispersed in Pluronic F-68 at the concentration of 10 g/2.5g per L. The format is functional. The method in brief:
as §5

A short description of data set [19]: Growth inhibition towards Namalva Lymphoblastoid Cell Culture at the concentration of 0.2 g/L. The format is functional. The method in brief:
as §1

Data set [20] is described as follows: Growth and viability inhibition towards Namalva Lymphoblastoid Cell Culture after resowing at the concentration of 0.1 g/L and after detoxification on anionic exchanger. Format: functional. The essentials:
as §4

Data set [21] in a line: Hemolytic effect on human red blood cells when dispersed in Pluronic F-68 at the concentration of 40 g/10 g per L. Format: functional. The essentials: as §5
For data set [22], the system named is Mus musculus. The experiment in a line: Toxicity in mice when dispersed in Pluronic F-68 in […] aqueous NaCl of 20 g/5 g per L at the concentration of 491 mg/kg body weight. The format is functional. The method in brief:
as §3

The test system of data set [23] is Mus musculus. The experiment in a line: Toxicity in mice when dispersed in Pluronic F-68 in […] aqueous NaCl of 40 g/10 g per L at the concentration of 1034 mg/kg body weight. Format: functional.
Data set [24] in a line: Viability inhibition towards Namalva Lymphoblastoid Cell Culture at the concentration of 0.2 g/L. Format: functional. The method in brief:
as §1

Data set [25] is described as follows: Hemolytic effect on human red blood cells when dispersed in Pluronic F-68 at the concentration of 20 g/5 g per L. The format is functional. The method in brief:
as §5

Data set [26] can be described thus: Growth inhibition towards Namalva Lymphoblastoid Cell Culture at the concentration of 0.1 g/L and after detoxification on anionic exchanger. Format: functional. The method in brief:
as §1

Data set [27] concerns Mus musculus. Kind of data set: Toxicity in mice when dispersed in Pluronic F-68 in […] aqueous NaCl of 0.1 g and at the concentration of 2,mg/Kg body weight. Format: functional. The method in brief:
as §3

In data set [28] the test system is Mus musculus. Kind of data set: Toxicity in mice when dispersed in Pluronic F-68 in […] aqueous NaCl of 15 g/3.73g per L at the concentration of 371 mg/kg body weight. Format: functional. The essentials:
as §3

Data set [29] is described as follows: Growth and viability inhibition towards Namalva Lymphoblastoid Cell Culture after resowing at the concentration of 0.2 g/L. Format: functional. The essentials: as §4
The nature of data set [30]: Viability inhibition towards Namalva Lymphoblastoid Cell Culture at the concentration of 0.1 g/L and after detoxification on anionic exchanger. Format: functional. The method in brief: as §1
Data set [31] can be described thus: Hemolytic effect on human red blood cells when dispersed in Pluronic F-68 at the concentration of 1 g/0.05 g per L. Format: functional. The essentials:
as §5

Data set [32] in a line: Percent hemolysis for an erythrocyte suspension at 1% hemocrait at the concentration of 1 g/0.05 g per L. The format is functional, Homo sapiens. The method in brief: as §2
Data set [33] is described as follows: Percent hemolysis for an erythrocyte suspension at 1% hemocrait at the concentration of 1 g/L. Format: functional, Homo sapiens. The method in brief:
as §2

Data set [34] has as its system Mus musculus. Kind of data set: Toxicity in mice when dispersed in Pluronic F-68 in […] aqueous NaCl of 0.1 g at the concentration of 2,mg/Kg body weight. Format: functional. The method in brief:
as §3

The nature of data set [35]: Hemolytic effect on human red blood cells when dispersed in Pluronic F-68 at the concentration of 20 g/1 g per L. Format: functional. The essentials:
as §5

For data set [36], the system named is Mus musculus. Kind of data set: Toxicity in mice when dispersed in Pluronic F-68 in […] aqueous NaCl of 20 g/10 g per L at the concentration of 443 mg/kg body weight. The format is functional. The method in brief: as §3
A short description of data set [37]: Hemolytic effect on human red blood cells when dispersed in Pluronic F-68 at the concentration of 10 g/5g per L. Format: functional. The essentials: as §5

As to `OCC(O)C(O)C(O)COC/C=C/C(F)(F)C(F)(F)C(F)(F)C(F)(F)C(F)(F)C(F)(F)C(F)(F)C(F)(F)F` (stereo not given), the Growth in data set [1] is listed as 78%; in [17] it was 108%. Besides, the Viability in [2] stood at 97%; in data set [13], 98%. Further, the values for the Resowing in data set [3] and in data set [10] were 115% and 100%, respectively. In addition, the Hemolysis in data set [4], in [5], in [6] and in [8] was 0% in each case. Further, the Survival ratio was 8 with Mus musculus [7], 10 with Mus musculus [9] and 5 with Mus musculus [11]. For the same compound, the concentration in solution in data set [12] (solubility) was 50 µg/mL (≈ 81.9 µM). The Activity in data set [14] stood at 16.4 mM; in data set [15], 32.8 mM; in [16], 65.6 mM.

In turn, `O=C(CCC(F)(F)C(F)(F)C(F)(F)C(F)(F)C(F)(F)C(F)(F)C(F)(F)C(F)(F)F)OCC(O)C(O)C(O)CO` (stereo not given) displayed a solubility in data set [12] of less than 10 µg/mL.

For the compound `OCC(O)C(O)C(O)COC/C=C/C(F)(F)C(F)(F)C(F)(F)C(F)(F)C(F)(F)C(F)(F)F` (stereo not given), the values for the Activity in data set [18], in [21] and in [25] were 19.6 mM, 78.4 mM and 39.2 mM, respectively. The Growth in data set [19] came out at 86%; in data set [1] it was 23%; in [26], 78%. The Resowing in data set [20] was 105%; in data set [10], 96%; in data set [29], 95%. Further, the Survival ratio in the data set on Mus musculus [22] was 8; in the data set on Mus musculus [23], 0; in the data set on Mus musculus [27] it was 10; in the data set on Mus musculus [28] it was 10. Besides, the results for the Viability in [2], in data set [24] and in data set [30] were 80%, 98% and 93%, respectively. In [12], this compound registered a solubility of less than 1000 µg/mL.

Turning to `O=C(CCC(F)(F)C(F)(F)C(F)(F)C(F)(F)C(F)(F)F)OCC(O)C(O)C(O)CO` (stereo not given), the solubility in data set [12] is 500 µg/mL (≈ 1050 µM).

On to `OCC(O)C(O)C(O)COC/C=C/C(F)(F)C(F)(F)C(F)(F)C(F)(F)F` (stereo not given), for which the Activity in data set [31] was found to be 2.4 mM; in data set [35], 48.7 mM; in data set [37], 24.4 mM. The Hemolysis in data set [32] and in data set [33] was 0% throughout. In addition, the Resowing was determined as 105% in [20] and 106% in data set [10]. Also, the Growth in data set [1] is 32%; in [26], 125%. Besides, the Viability worked out at 87% in [2] and 95% in data set [30]. Further, the Survival ratio in the data set on Mus musculus [34] is listed as 10; in the data set with Mus musculus [36], 9. In data set [12], the solubility was less than 5000 µg/mL.

As a reminder, the solubility is the dissolved amount per volume that the medium holds. High values mean a readily soluble substance, low ones a poorly soluble substance.
